Consider 46 compounds from ChEMBL document CHEMBL1147518, “Hydroxytriamides as potent gamma-secretase inhibitors” (Bioorg Med Chem Lett, 2004).

Each structure is given as a SMILES string. A value given as a limit tells only on which side of the number the result lay.

One assay addresses Gamma-secretase. Kind of assay: Inhibition of gamma-secretase activity in H4 human neuroglioma cells by measuring amyloid beta production. It counts as cell-based. In outline: (§1)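 H4 human neuroglioma cells expressing HPLAP-βAPP164SFAD, grown in high-glucose DMEM with 10% FBS, pen-strep, 2 mM glutamine and geneticin, plated in 96 wells; after attachment, medium swapped for Ultraculture containing compound (1% DMSO final), overnight incubation. Aβ1-40 in conditioned medium measured by sandwich ELISA (C-terminal Aβ40-specific capture, HRP N-terminal detection, TMB/phosphoric acid). Means of two experiments, 16 data points each.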
With `CCCCN(C)C(=O)[C@H](CC1CCCCC1)NC(=O)[C@H](C)NC(=O)Cc1cc(F)cc(F)c1`, inhibition was half-maximal at 32 nM (IC50).

With `CC(C)C[C@H](NC(=O)Cc1ccccc1)C(=O)N[C@@H](CC1CCCCC1)C(=O)N1CCCCC1`, the IC50 was determined as 50 nM.

For `CCCCN(C)C(=O)[C@H](CC1CCCCC1)NC(=O)[C@H](CC(C)C)NC(=O)Cc1cccc(OC)c1`, the midpoint of inhibition, the IC50, lay at 480 nM.

`CCCCN(C)C(=O)[C@H](CC1CCCCC1)NC(=O)[C@H](CC(C)C)NC(=O)Cc1cc(C(F)(F)F)cc(C(F)(F)F)c1` displayed an IC50 of 408 nM.

Take `CC(C)C[C@H](NC(=O)Cc1ccccc1)C(=O)N[C@@H](CC1CCCCC1)C(=O)N(C)CC(C)C`: the IC50 came to 13 nM.

Take `CCCCN(C)C(=O)[C@H](CC1CCCCC1)NC(=O)[C@H](CC(C)C)NC(=O)Cc1ccc(N)cc1`: the IC50 is 1100 nM.

`CCCCN(C)C(=O)[C@H](CC1CCCCC1)NC(=O)[C@H](CC(C)C)NC(=O)Cc1ccccc1` registered an IC50 of 17 nM.

For `CCCCN(C)C(=O)[C@H](CC1CCCCC1)NC(=O)[C@H](CC(C)C)NC(=O)[C@](C)(OC)c1ccccc1`, the IC50 is > 2500 nM.

`CCCCN(C)C(=O)[C@@H](CC1CCCCC1)NC(=O)[C@H](CC(C)C)NC(=O)Cc1ccccc1`: it took 1000 nM to reach half-maximal inhibition (IC50).

As for `CCCCN(C)C(=O)[C@H](CC1CCCCC1)NC(=O)[C@H](CC(C)C)NC(=O)[C@](C)(O)c1ccccc1`, the IC50 is > 2500 nM.

Turning to `CCCCN(C)C(=O)[C@H](CC1CCCCC1)NC(=O)[C@H](CC(C)C)NC(=O)Cc1cccc(C)c1`, the IC50 came to 454 nM.

`CCCCN(C)C(=O)[C@@H]1Cc2ccccc2CN1C(=O)[C@H](CC(C)C)NC(=O)[C@@H](O)c1ccccc1` displayed an IC50 of 66 nM.

Take `CCCCN(C)C(=O)[C@H](CC1CCCCC1)NC(=O)[C@H](CC(C)C)NC(=O)[C@@](C)(OC)c1ccccc1`: the concentration for half-maximal inhibition (IC50) is > 2500 nM.

Compound `COC(=O)[C@H](CC1CCCCC1)NC(=O)[C@H](CC(C)C)NC(=O)Cc1ccccc1` showed an IC50 of 800 nM.

Consider `CCCCN(C)C[C@H](CC1CCCCC1)NC(=O)[C@H](CC(C)C)NC(=O)Cc1ccccc1`, for which the IC50 amounted to 1700 nM.

`CC(C)CC[C@@H](O)[C@H](CC1CCCCC1)NC(=O)[C@H](CC(C)C)NC(=O)Cc1ccccc1` returned a concentration for half-maximal inhibition (IC50) of 1200 nM.

`CCCCN(C)C(=O)[C@H](CC1CCCCC1)NC(=O)[C@H](Cc1ccccc1)NC(=O)Cc1cc(F)cc(F)c1`: the IC50 amounted to 2400 nM.

Regarding `CCCCN(C)C(=O)[C@H](CC1CCCCC1)NC(=O)[C@@H]1CCCCN1C(=O)[C@@H](O)c1ccccc1`, the concentration for half-maximal inhibition (IC50) was > 2500 nM.

Take `CCCCN(C)C(=O)[C@H](CC1CCCCC1)NC(=O)[C@H](CC(C)C)NC(=O)[C@H](O)c1ccccc1`: it took 240 nM to reach half-maximal inhibition (IC50).

Compound `CC(C)CNC(=O)[C@H](CC1CCCCC1)NC(=O)[C@H](CC(C)C)NC(=O)Cc1ccccc1` gave an IC50 of 150 nM.

In turn, `CC(C)C[C@H](NC(=O)Cc1ccccc1)C(=O)N[C@@H](CC1CCCCC1)C(=O)N(C)Cc1ccccc1` gave an IC50 of 39 nM.

In turn, `CC(C)C[C@H](NC(=O)Cc1ccccc1)C(=O)N[C@@H](CC1CCCCC1)C(=O)N(C)C` returned an IC50 of 102 nM.

On to `CCCCN(C)C(=O)[C@H](CC1CCCCC1)NC(=O)CNC(=O)Cc1cc(F)cc(F)c1`, for which it took 300 nM to reach half-maximal inhibition (IC50).

As to `CCCCN(C)C(=O)[C@H](CC1CCCCC1)NC(=O)[C@H](CC(C)C)NC(=O)C(O)(O)c1ccccc1`, the IC50 was found to be 1 nM.

As to `CCCCN(C)C(=O)[C@H](CC1CCCCC1)NC(=O)[C@H](CC(C)C)NC(=O)[C@@H](OC)c1ccccc1`, the IC50 amounted to 2000 nM.

On to `CCCCN(C)C(=O)[C@H](CC1CCCCC1)NC(=O)[C@H](CC(C)C)NC(=O)CCc1ccccc1`, for which the IC50 is 160 nM.

On to `CCCCN(C)C(=O)[C@H](CC1CCCCC1)NC(=O)[C@H](CC(C)C)NC(=O)Cc1ccc(F)cc1`, for which the IC50 came to 36 nM.

Turning to `CCCCN(C)C(=O)[C@H](CC1CCCCC1)NC(=O)[C@H](CC(C)C)NC(=O)Cc1ccccc1F`, 280 nM corresponded to half-maximal inhibition (IC50).

On to `CCCCN(C)C(=O)[C@H](CC1CCCCC1)NC(=O)[C@H](CC(C)C)NC(=O)c1ccccc1`, for which the midpoint of inhibition, the IC50, lay at 3200 nM.

As to `CC(C)CCC(=O)[C@H](CC1CCCCC1)NC(=O)[C@H](CC(C)C)NC(=O)Cc1ccccc1`, half-maximal inhibition (IC50) required 300 nM.

Turning to `CCCCN(C)C(=O)[C@H](CC1CCCCC1)NC(=O)[C@H](CC(C)C)NC(=O)/C=C/c1ccccc1`, the IC50 was > 2600 nM.

For the compound `CCCCNC(=O)[C@H](CC1CCCCC1)NC(=O)[C@H](CC(C)C)NC(=O)Cc1ccccc1`, the half-maximal inhibitory concentration (IC50) was found to be 240 nM.

Turning to `CON(C)C(=O)[C@H](CC1CCCCC1)NC(=O)[C@H](CC(C)C)NC(=O)Cc1ccccc1`, 130 nM corresponded to half-maximal inhibition (IC50).

With `CCCCN(C)C(=O)[C@H](CC1CCCCC1)NC(=O)[C@H](CC(C)C)NC(=O)[C@H](OC)c1ccccc1`, the IC50 is > 2500 nM.

`CCCCN(C)C(=O)[C@H](CC1CCCCC1)NC(=O)[C@H](CC(C)C)NC(=O)Cc1cccc(N)c1`: the IC50 is > 2500 nM.

Compound `CCOC(=O)[C@H](CC1CCCCC1)NC(=O)[C@H](CC(C)C)NC(=O)Cc1ccccc1` displayed a half-inhibitory concentration (IC50) of 900 nM.

As to `CCCCN(C)C(=O)[C@H](CC1CCCCC1)NC[C@H](CC(C)C)NC(=O)[C@@H](O)c1ccccc1`, the IC50 is > 2500 nM.

In turn, `CCCCN(C)C(=O)[C@H](CC1CCCCC1)NC(=O)[C@H](CC(C)C)NC(=O)Cc1cccc(Cl)c1` came in with an IC50 of 52 nM.

Compound `CC(C)C[C@H](NC(=O)Cc1ccc2ccccc2c1)C(=O)N[C@@H](CC1CCCCC1)[C@H](O)Cc1ccccc1C(=O)NC(C)(C)C` displayed an IC50 of 4.7 nM.

For `CCCCN(CC)C(=O)[C@H](CC1CCCCC1)NC(=O)[C@H](CC(C)C)NC(=O)Cc1ccccc1`, the IC50 amounted to 55 nM.

Regarding `CCCCN(C)C(=O)[C@H](CC1CCCCC1)NC(=O)[C@H](CC(C)C)NC(=O)Cc1cc(OC)cc(OC)c1`, it took 800 nM to reach half-maximal inhibition (IC50).

`CCCCN(C)C(=O)[C@H](CC1CCCCC1)NC(=O)[C@H](CC(C)C)NC(=O)Cc1cccc(F)c1` came in with an IC50 of 20 nM.

The target of a further assay is Gamma-secretase. Description: Inhibition of gamma-secretase activity in H4 human neuroglioma cells by measuring amyloid beta production; Inactive. It counts as cell-based. In a few lines: as §1
Turning to `CCCCN(C)C(=O)[C@H](CC1CCCCC1)NC(=O)[C@@H](CC(C)C)NC(=O)Cc1cc(F)cc(F)c1`, the half-maximal inhibitory concentration (IC50) is > 2500 nM.

On to `CCCCN(C)C(=O)[C@H](CC(=O)O)NC(=O)[C@H](CC(C)C)NC(=O)Cc1cc(F)cc(F)c1`, for which the IC50 is > 2500 nM.

As for `CCCCN(C)C(=O)[C@H](CC1CCCCC1)NC(=O)[C@@H]1CCCN1C(=O)Cc1cc(F)cc(F)c1`, the IC50 was > 2500 nM.

Take `CCCCN(C)C(=O)[C@H](CCCCN)NC(=O)[C@H](CC(C)C)NC(=O)Cc1cc(F)cc(F)c1`: the IC50 was > 2500 nM.
